The text below walks through data of ChEMBL document CHEMBL1125205, “Phosphorus-containing inhibitors of HMG-CoA reductase. 2. Synthesis and biological activities of a series of substituted pyridines containing a hydroxyphosphinyl moiety” (J Med Chem, 1991).

Assay [1] deals with T1, 3-hydroxy-3-methylglutaryl-coenzyme A reductase (Rattus norvegicus, UniProt P51639).
T1 sequence (P51639 whole entry): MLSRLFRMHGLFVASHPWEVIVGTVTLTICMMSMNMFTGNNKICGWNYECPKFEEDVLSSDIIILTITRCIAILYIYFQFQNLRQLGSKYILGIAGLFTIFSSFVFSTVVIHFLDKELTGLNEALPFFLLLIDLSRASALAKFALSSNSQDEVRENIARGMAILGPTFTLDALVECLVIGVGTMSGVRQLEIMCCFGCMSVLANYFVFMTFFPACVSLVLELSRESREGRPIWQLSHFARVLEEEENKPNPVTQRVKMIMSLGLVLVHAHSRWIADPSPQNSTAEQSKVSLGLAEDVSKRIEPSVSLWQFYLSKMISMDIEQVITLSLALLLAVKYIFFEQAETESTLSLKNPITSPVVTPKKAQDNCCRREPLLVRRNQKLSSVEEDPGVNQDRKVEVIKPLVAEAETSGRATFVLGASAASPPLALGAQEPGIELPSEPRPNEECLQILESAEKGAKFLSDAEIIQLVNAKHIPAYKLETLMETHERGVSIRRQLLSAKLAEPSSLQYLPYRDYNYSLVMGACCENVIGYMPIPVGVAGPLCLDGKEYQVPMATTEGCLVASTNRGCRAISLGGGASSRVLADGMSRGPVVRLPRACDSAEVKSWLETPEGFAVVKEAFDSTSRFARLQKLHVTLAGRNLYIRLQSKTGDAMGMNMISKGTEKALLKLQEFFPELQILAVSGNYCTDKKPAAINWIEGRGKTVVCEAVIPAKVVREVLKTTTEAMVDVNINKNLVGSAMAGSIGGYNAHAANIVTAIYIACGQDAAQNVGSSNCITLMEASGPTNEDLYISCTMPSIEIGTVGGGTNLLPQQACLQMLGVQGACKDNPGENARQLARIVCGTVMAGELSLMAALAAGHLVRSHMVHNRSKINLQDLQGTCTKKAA
The experiment in a line: In vitro for inhibition of rat HMG-CoA reductase. The following applies: read-out: I50. Put shortly:
(§1)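 Enzyme source: hepatic microsomes from cholestyramine-fed Sprague-Dawley rats. Final assay conditions: 0.04 M potassium phosphate pH 7.2, KCl, sucrose, EDTA, 10 mM DTT, 1% DMSO, 50-200 µg microsomal protein. Microsomes were preincubated with 2.7 mM NADPH for 15 min at 37 °C, then with compound for 15 min. 100 µM 14C-[D,L]-HMG-CoA was then added for 20 min at 37 °C. Read-out: 14C-mevalonate, corrected by 3H-mevalonate recovery. I50 taken from composite dose-response regressions, 2-5 experiments.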

The species named for the next assay is Homo sapiens. The assay is described as follows: The compound was tested for inhibition of Cholesterol synthesis from [14C]- Acetate in human skin fibroblasts. It counts as functional. Put shortly: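 Human skin fibroblasts (passage 7-27) were plated at 5 × 10^5 cells/well and cultured 18 h. Sterol synthesis was induced by 24 h in serum-free MEM with 1.0% fatty acid-free BSA. Cells were preincubated with compound for 30 min (DMSO ≤1.0%), then given sodium [1-14C]acetate at 2.0 µCi/mL for 4 h. Label in the extracted cholesterol peak was compared with controls. I50 from composite curves of ≥2 experiments.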

Assay [2] has as its system Rattus norvegicus. The experiment in a line: The compound was tested in vivo for inhibition of Cholesterol Biosynthesis from [14C]- acetate in rat after peroral administration. It counts as functional. The following applies: po.
The species entered for assay [3] is Rattus norvegicus. The assay is described as follows: The compound was tested for inhibition of Cholesterol synthesis from [14C]- Acetate in hepatocytes of rats. In kind it is functional. The following applies: Hepatocyte. The method in brief:
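Rat hepatocytes were freshly isolated by collagenase perfusion, 70-90% viable. Cells were suspended at 5 × 10^6 per 2.0 mL in Tris pH 7.4 incubation medium with cofactors; DMSO was ≤1.0% final. Incubation was with [14C]acetate (2 µCi/mL) for 2.0 h at 37 °C. Lipids were extracted by Bligh-Dyer and the percent of label in the cholesterol peak was compared with controls. I50 from composite curves of two or more studies.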

A short description of assay [4]: It is the ratio of I50 fibroblasts to that of I50 hepatocytes. It counts as functional, Hepatocyte. The method in brief:
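Selectivity is the ratio of I50 in human skin fibroblasts to I50 in freshly isolated rat hepatocytes. Each I50 came from [14C]acetate incorporation into cholesterol, measured as percent inhibition versus controls from composite dose-response data.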

Assay [5] relates to Rattus norvegicus. The experiment in a line: The compound was tested in vivo for inhibition of Cholesterol Biosynthesis from [14C]- acetate in rat after intravenous administration. It counts as functional. The method in brief:
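Male Sprague-Dawley rats (200-300 g) were kept on a reverse light cycle. Salt forms were given iv into the tail vein in saline, 5 min before ip sodium [1-14C]acetate (25 µCi/100 g), dosed 2 h before mid-dark. Blood was taken 2 h after mid-dark. Read-out: 14C nonsaponifiable plasma lipid per mL versus controls, 4-5 rats/group. ED50 from log dose regressions, mean of ≥2 experiments.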

Assay [6] has as its target T1, 3-hydroxy-3-methylglutaryl-coenzyme A reductase. The assay is described as follows: The compound was tested in vitro for inhibition of rat hepatic HMG-CoA reductase. The following applies: read-out: I50. It counts as functional. Put shortly:
as §1

A value given as a limit tells only on which side of the number the result lay.

On to `CCc1c(-c2ccccc2)nc(C(C)C)c(/C=C/P(=O)([O-])C[C@H](O)CC(=O)[O-])c1-c1ccc(F)cc1.[Na+].[Na+]`, for which the IC50 amounted to 0.55 nM in assay [1], 4700 nM in the assay filed under Homo sapiens (read-out: I 50) and 241 nM in the assay listed under Rattus norvegicus [3] (read-out: I 50). Besides, the ED50 was more than 10 mg/kg in the assay with Rattus norvegicus [2] and 0.2 mg/kg in the assay with Rattus norvegicus [5]. Also, the Selectivity in assay [4] turned out to be 19.5.

As for `CC[C@H](C)C(=O)O[C@H]1C[C@H](O)C=C2C=C[C@H](C)[C@H](CC[C@@H](O)C[C@@H](O)CC(=O)[O-])[C@H]21.[Na+]` [PRAVASTATIN SODIUM], the IC50 in assay [6] stood at 24 nM. In addition, the ED50 was found to be 0.75 mg/kg in the assay with Rattus norvegicus [2] and 0.053 mg/kg with Rattus norvegicus [5]. In assay [4], the Selectivity is recorded as 31.

Turning to `CC(C)c1nc(-c2ccccc2)cc(-c2ccc(F)cc2)c1/C=C/P(=O)([O-])C[C@H](O)CC(=O)[O-].[Li+].[Li+]`, the IC50 came to 1.9 nM in assay [1], 2000 nM in the assay filed under Homo sapiens (read-out: I 50) and 77 nM in the assay filed under Rattus norvegicus [3] (read-out: I 50). For the same compound, the ED50 is 21.4 mg/kg in the assay on Rattus norvegicus [2] and 0.22 mg/kg in the assay with Rattus norvegicus [5]. Besides, the Selectivity in assay [4] is on record as 26.

For `CC(C)c1nc(-c2ccccc2)cc(-c2ccc(F)cc2)c1C#CP(=O)([O-])C[C@H](O)CC(=O)[O-].[Li+].[Li+]`, the figures for the IC50 (in assay [1]; in the assay listed under Homo sapiens (read-out: I 50); in the assay filed under Rattus norvegicus [3] (read-out: I 50)) were 62 nM, 9300 nM and 197 nM, respectively. Moreover, the ED50 with Rattus norvegicus [2] was 3.9 mg/kg; in the assay on Rattus norvegicus [5], 0.47 mg/kg. Moreover, the Selectivity in assay [4] is 47.

Take `CC(C)c1nc(C(C)(C)C)cc(-c2ccc(F)cc2)c1C#CP(=O)([O-])C[C@H](O)CC(=O)[O-].[Na+].[Na+]`: the values for the IC50 (in assay [1]; in the assay filed under Homo sapiens (read-out: I 50); in the assay filed under Rattus norvegicus [3] (read-out: I 50)) were 6.1 nM, 2400 nM and 556 nM, respectively. The ED50 with Rattus norvegicus [2] was 3.5 mg/kg; in the assay with Rattus norvegicus [5] it was 0.7 mg/kg. Moreover, in assay [4], the Selectivity amounted to 4.3.

For `Cc1c(-c2ccccc2)nc(C(C)C)c(C#CP(=O)([O-])C[C@H](O)CC(=O)[O-])c1-c1ccc(F)cc1.[Li+].[Li+]`, the IC50 in assay [1] was 4.5 nM; in the assay listed under Homo sapiens (read-out: I 50), 11300 nM; in the assay listed under Rattus norvegicus [3] (read-out: I 50), 81 nM. The results for the ED50 with Rattus norvegicus [2] and with Rattus norvegicus [5] were 3.1 mg/kg and 0.13 mg/kg, respectively. Further, the Selectivity in assay [4] came to 140.

As for `Cc1c(-c2ccccc2)nc(C(C)C)c(/C=C/P(=O)([O-])C[C@H](O)CC(=O)[O-])c1-c1ccc(F)cc1.[Na+].[Na+]`, the IC50 was 1.2 nM in assay [1], 2000 nM in the assay filed under Homo sapiens (read-out: I 50) and 260 nM in the assay filed under Rattus norvegicus [3] (read-out: I 50). For the same compound, the ED50 with Rattus norvegicus [2] came out at 0.46 mg/kg; with Rattus norvegicus [5], 0.1 mg/kg. Further, in assay [4], the Selectivity is on record as 7.7.

Take `CC[C@H](C)C(=O)O[C@@H]1C[C@@H](C)C=C2C=C[C@H](C)[C@H](CC[C@@H](O)C[C@H](O)CC(=O)[O-])C21.[Na+]` (some centres undefined): the results for the IC50 in the assay listed under Homo sapiens (read-out: I50) and in the assay filed under Rattus norvegicus [3] (read-out: I50) were 18.8 nM and 146 nM, respectively. The ED50 in the assay on Rattus norvegicus [2] was 0.4 mg/kg; in the assay on Rattus norvegicus [5], 0.033 mg/kg.
